The species entered for series [1] is Rattus norvegicus. The series is described as follows: Tissue biodistribution into estrogen-primed immature female rat muscle at 1 hr time interval. In kind it is ADME, organism-based. Particulars: in vivo. In short, it runs like this:
(§1)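 Immature female Sprague-Dawley rats (25 days old, ≈50 g, five per time point) primed with estradiol, 5 μg sc daily for 2 days in 50% ethanol/sunflower seed oil, used 24 h after the last injection. The 18F-labeled ligand was given iv by tail vein in 10% ethanol/saline. Decapitated at 1 or 3 h; blood and organs weighed and gamma-counted. Reported as %ID/g ± SD, n = 5.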

For series [2], the species on record is Rattus norvegicus. The series is described as follows: Tissue biodistribution into estrogen-primed immature female rat kidney at 1 hr time interval. In kind it is ADME, organism-based. To be noted: in vivo. In a few lines: as §1
The species named for series [3] is Rattus norvegicus. The series is described as follows: Tissue biodistribution into estrogen-primed immature female rat brain at 1 hr time interval. The series is classed as ADME, organism-based. To be noted: in vivo. In a few lines: as §1
In series [4] the target is T1, Progesterone receptor (Homo sapiens) (UniProt P06401).
T1 sequence (whole entry): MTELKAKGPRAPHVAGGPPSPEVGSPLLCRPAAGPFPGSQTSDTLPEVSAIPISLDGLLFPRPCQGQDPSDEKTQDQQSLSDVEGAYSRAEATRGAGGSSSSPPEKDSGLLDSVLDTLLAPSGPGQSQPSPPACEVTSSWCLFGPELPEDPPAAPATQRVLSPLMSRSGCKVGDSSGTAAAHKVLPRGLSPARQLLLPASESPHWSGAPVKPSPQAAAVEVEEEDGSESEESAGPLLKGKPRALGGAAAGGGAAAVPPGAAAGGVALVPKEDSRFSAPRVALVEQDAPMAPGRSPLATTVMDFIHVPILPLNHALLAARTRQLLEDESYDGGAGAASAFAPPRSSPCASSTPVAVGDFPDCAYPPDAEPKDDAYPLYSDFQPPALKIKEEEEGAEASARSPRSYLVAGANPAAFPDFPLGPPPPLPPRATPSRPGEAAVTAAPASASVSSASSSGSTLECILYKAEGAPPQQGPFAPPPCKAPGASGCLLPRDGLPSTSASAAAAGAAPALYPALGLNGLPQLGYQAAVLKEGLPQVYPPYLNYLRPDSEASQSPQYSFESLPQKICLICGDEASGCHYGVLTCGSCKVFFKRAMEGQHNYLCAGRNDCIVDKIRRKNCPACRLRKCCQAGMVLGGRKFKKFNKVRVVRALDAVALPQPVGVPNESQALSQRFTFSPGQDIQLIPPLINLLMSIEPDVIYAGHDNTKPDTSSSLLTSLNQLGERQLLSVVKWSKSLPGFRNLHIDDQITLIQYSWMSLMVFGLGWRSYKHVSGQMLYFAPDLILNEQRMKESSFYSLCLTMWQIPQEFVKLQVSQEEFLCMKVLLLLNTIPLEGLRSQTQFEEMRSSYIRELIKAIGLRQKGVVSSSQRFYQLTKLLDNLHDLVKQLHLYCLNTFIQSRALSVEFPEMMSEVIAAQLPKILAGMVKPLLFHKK
The series is described as follows: Nonspecific binding affinity against progesterone receptor was estimated relative to compound R5020.

Series [5] is filed under the species Rattus norvegicus. The series is described as follows: Tissue biodistribution into estrogen-primed immature female rat uterus/blood at 1 hr time interval. In kind it is ADME, organism-based. Particulars: in vivo. In a few lines: as §1
The species named for series [6] is Rattus norvegicus. The series is described as follows: Tissue biodistribution into estrogen-primed immature female rat ovaries at 1 hr time interval. The series is classed as ADME, organism-based, Female gonad. To be noted: in vivo. In a few lines: as §1
The species named for series [7] is Rattus norvegicus. The series is described as follows: Tissue biodistribution into estrogen-primed immature female rat fat at 1 hr time interval. In kind it is ADME, organism-based, Adipose tissue. To be noted: in vivo. In short, it runs like this: as §1
For series [8], the target named is T1, Progesterone receptor (Homo sapiens). The series is described as follows: Binding selectivity index as the ratio of RBA value to that of NSB value. In a few lines: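 BSI calculated as the ratio of RBA to NSB.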
Series [9] is filed under the species Rattus norvegicus. The series is described as follows: Tissue biodistribution into estrogen-primed immature female rat blood at 1 hr time interval. In kind it is ADME, organism-based. Particulars: in vivo. In short, it runs like this: as §1
The target in series [10] is T1, Progesterone receptor (Homo sapiens). The series is described as follows: Relative binding affinity against progesterone receptor at 0 degree Celsius determined in a competitive radiometric binding assay (R5020=100%). In a few lines:
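Competitive radiometric binding at 0 °C against tritium-labeled R5020 as the standard (RBA = 100). Values are the average of two experiments.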

For series [11], the species on record is Rattus norvegicus. The series is described as follows: Tissue biodistribution into estrogen-primed immature female rat lung at 1 hr time interval. The series is classed as ADME, organism-based. To be noted: in vivo. In short, it runs like this:
as §1

For series [12], the species on record is Rattus norvegicus. The series is described as follows: Tissue biodistribution into estrogen-primed immature female rat uterus/muscle at 1 hr time interval. To be noted: in vivo. In kind it is ADME, organism-based.
For series [13], the species on record is Rattus norvegicus. The series is described as follows: Tissue biodistribution into estrogen-primed immature female rat uterus at 1 hr time interval. The series is classed as ADME, organism-based. To be noted: in vivo. In a few lines:
as §1

Series [14] is filed under the species Rattus norvegicus. The series is described as follows: Tissue biodistribution into estrogen-primed immature female rat bone at 1 hr time interval. In kind it is ADME, organism-based, Bone element. To be noted: in vivo. In a few lines:
as §1

The species entered for series [15] is Rattus norvegicus. The series is described as follows: Tissue biodistribution into estrogen-primed immature female rat liver at 1 hr time interval. In kind it is ADME, organism-based. To be noted: in vivo. In short, it runs like this: as §1
The nature of series [16]: Partition coefficient (logP). In kind it is physicochemical. To be noted: octanol/water. In a few lines:
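log P(o/w) (octanol/water) estimated by a reversed-phase HPLC method.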

Values joined by “and” are separate entries in the source; they are usually repeats but may differ in a detail not shown here. Identical values can stand only once.

For the compound `CC[C@@H]1C[C@H]2[C@@H]3CCC4=CC(=O)CC[C@@H]4[C@H]3CC[C@]2(C)[C@H]1C(=O)CF`, the Injected dose/g was 0.42% in series [1]; 1.05% in series [2]; 0.63% in [3]; 2.86% in series [6]; 3.56% in series [7]; 0.25% in [9]. Further, the Injected dose/g in series [11] is recorded as 0.47%; in series [13], 6.43%; in series [14] it was 3.18%; in series [15], 3.34%. The NSB in series [4] was 1.87. In addition, in [5], the “Uterus to blood concentration ratio” value came to 26.26%. In series [8], the BSI stood at 374. The compound also displayed an RBA in [10] of 700. For the same compound, the “Uterus to muscle uptake ratio” value in series [12] was determined as 15.98%.
In general, logP refers to a log measure of how a compound divides between an organic and an aqueous phase. `CC(=O)[C@@]12OC(C)(c3ccco3)O[C@@H]1CC1C3CCC4=CC(=O)CC[C@]4(C)C3CC[C@@]12C` (stereo partly specified): the NSB in series [4] is 2.08 and 2.74. For the same compound, the figures for the logP in series [16] and in series [16] (read-out: logP) were 5.03 and 4.76, respectively. Also, in [8], the BSI was 2 and < 1.
As for `C[C@]12CCC3C(CCC4=CC(=O)CC[C@@H]43)C1C[C@H]1OC(c3ccco3)O[C@]12C(=O)CO` (stereo partly specified), in series [4], the NSB was 0.96 and 0.76. For the same compound, the logP in series [16] stood at 3.78; in series [16] (read-out: logP) it was 4.01.
Take `CC(=O)[C@@]12OC(c3ccco3)O[C@@H]1CC1C3CCC4=CC(=O)CC[C@]4(C)C3CC[C@@]12C` (stereo partly specified): in [4], the NSB is 1.69 and 2.08. In addition, the logP in [16] came to 4.76; in [16] (read-out: logP) it was 4.56.
As for `CC[C@@H]1C[C@H]2[C@@H]3CCC4=CC(=O)CC[C@@H]4[C@H]3CC[C@]2(C)[C@H]1C(=O)CO`, in [4], the NSB is 0.97. Further, the BSI in series [8] was 206. This compound yielded an RBA in series [10] of 200.
With `CC(=O)[C@@]12O[C@](C)(c3ccc(F)cc3)O[C@@H]1CC1C3CCC4=CC(=O)CC[C@]4(C)C3CC[C@@]12C` (stereo partly specified), the Injected dose/g in series [1] is listed as 0.82%; in [2], 2.18%; in series [3], 0.56%; in series [6], 3.93%; in series [7], 5.76%; in series [9], 0.47%. Further, the Injected dose/g is 1.3% in series [11], 3.08% in [13], 1.76% in [14] and 3.41% in series [15]. Besides, in [4], the NSB is 5.52. In series [5], the “Uterus to blood concentration ratio” value is 6.59%. Besides, the BSI in series [8] is 10. The compound further yielded an RBA in [10] of 53. The “Uterus to muscle uptake ratio” value in [12] came out at 3.85%.
For `CC(=O)[C@H]1CC[C@H]2[C@@H]3CCC4=CC(=O)CC[C@]4(C)[C@H]3CC[C@]12C`, the NSB in [4] was 0.83. Moreover, in [8], the BSI came out at 16. Besides, the RBA in series [10] is 13.
In the case of `CC1(c2ccco2)O[C@@H]2CC3C4CCC5=CC(=O)CC[C@@H]5C4CC[C@]3(C)[C@]2(C(=O)CO)O1` (stereo partly specified), in series [4], the NSB is 1.2 and 0.86. Also, the logP in [16] amounted to 3.9; in series [16] (read-out: logP), 4.23.
`CCC(=O)[C@@]1(C)CC[C@H]2[C@@H]3CCC4=CC(=O)CCC4=C3CC[C@@]21C`: in [4], the NSB was 1. For the same compound, the BSI in series [8] is 100. In series [10], this compound returned an RBA of 100.
As for `CC1(c2ccc(F)cc2)O[C@@H]2CC3C4CCC5=CC(=O)CC[C@@H]5C4CC[C@]3(C)[C@]2(C(=O)CF)O1` (stereo partly specified), the NSB in [4] was 4.36. The log partition coefficient (logP) in [16] (read-out: logP) came to 5.48. In addition, the BSI in [8] was 65. Further, the RBA in series [10] was 282.
Take `C[C@@]1(c2ccc(F)cc2)O[C@@H]2CC3C4CCC5=CC(=O)CC[C@@H]5C4CC[C@]3(C)[C@]2(C(=O)CO)O1` (stereo partly specified): the Injected dose/g was 0.44% in series [1]; 1.42% in [2]; 0.34% in [3]; 2.8% in [6]; 3.53% in [7]; 0.26% in series [9]. The Injected dose/g in series [11] is given as 0.6%; in [13] it was 3.65%; in series [14], 0.62%; in series [15], 4.25%. For the same compound, the NSB in series [4] was 2.45. For the same compound, the “Uterus to blood concentration ratio” value in series [5] was found to be 14%. In addition, the BSI in series [8] was found to be 98. In series [10], the RBA is 240. Moreover, in series [12], the “Uterus to muscle uptake ratio” value is listed as 8.2%.

Source of the values: ChEMBL document CHEMBL1128440 (J Med Chem, 1995).
